In one data set the test system is L02. Nature of the data set: Cytotoxicity against human L02 cells assessed as reduction in cell viability after 72 hrs by MTT assay. The class given is cell-based. As to conditions: L02, 72 h. The method, boiled down:
(§1)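 MTT assay. Cells were seeded and grown 24 h at 37 °C in 5% CO2, then exposed to compound or left untreated for 72 h. MTT (5 mg/mL stock) was added for 4 h and the formazan dissolved in DMSO. OD was read at 570 nm. IC50 is the concentration giving 50% growth inhibition, reported as mean ± SD of three independent experiments. Vehicle reference was 0.1% DMSO.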
In general terms: Tetrazolium assays rely on reduction of a dye to a coloured formazan, in cell work by metabolically active cells.

Another data set concerns HepG2. Nature of the data set: Antiproliferative activity against human HepG2 cells after 72 hrs by MTT assay. Particulars: HepG2, 72 h. It counts as functional, cell-based. The method, boiled down: as §1
The test system of a further data set is HT-29. Nature of the data set: Antiproliferative activity against human HT-29 cells after 72 hrs by MTT assay. The class given is functional, cell-based. As to conditions: HT-29, 72 h. The method, boiled down:
as §1

A short description of data set [1]: Drug metabolism in human HepG2 cells assessed as NO release by measuring nitrite formation at 100 uM after 1 hr by Griess assay. It counts as ADME, cell-based. As to conditions: hepg2, 1 h. The method, boiled down: (§2)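 HepG-2 or L-02 cells were exposed to 100 µM of each compound for 60 min and then harvested. Lysates were mixed with Griess reagent for 10 min at 37 °C and absorbance was read at 550 nm. NO release is expressed as nitrite, reported as mean ± SD of three independent experiments.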
(In general: Nitrite, measured by Griess reagent, commonly stands in for NO production.)

Data set [2] in a line: Selectivity index, ratio of IC50 for human L02 cells to IC50 for human HepG2 cells. It counts as toxicity. Particulars: L02 cells and HepG2 cells, read-out: Ratio IC50. The procedure, abridged:
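MTT assay: cells grown 24 h at 37 °C, 5% CO2, then exposed 72 h; MTT (5 mg/mL) added for 4 h, formazan dissolved in DMSO, OD read at 570 nm. Vehicle 0.1% DMSO. Three independent experiments.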

Data set [3] in a line: Drug metabolism in human L02 cells assessed as NO release by measuring nitrite formation at 100 uM after 1 hr by Griess assay. The class given is ADME, cell-based. As to conditions: l02, 1 h. The procedure, abridged:
as §2

A further data set deals with PC-3. Nature of the data set: Antiproliferative activity against human PC3 cells after 72 hrs by MTT assay. The class given is functional, cell-based. Particulars: PC-3, 72 h. The method, boiled down: as §1

pIC50: −log10 of the molar value.

The pIC50 is the IC50 on a negative log10 scale, so that one unit is a factor of ten.

Turning to `C[C@H]1CCC/C=C/[C@@H]2C[C@H](OC(=O)c3ccccc3C(=O)OCCOc3no[n+]([O-])c3S(=O)(=O)c3ccccc3)C[C@H]2[C@H](OC(=O)c2ccccc2C(=O)OCCOc2no[n+]([O-])c2S(=O)(=O)c2ccccc2)/C=C/C(=O)O1`, the pIC50 in the data set with L02 is 5.21; in the data set on HepG2, 6.26; in the data set with HT-29, 6.64; in the data set on PC-3, 6.89. The figures for the Drug metabolism in data set [1] and in data set [3] were 89.3 µM and 20.6 µM, respectively. Besides, in data set [2], the selectivity ratio turned out to be 11.
Take `C[C@H]1CCC/C=C/[C@@H]2C[C@H](OC(=O)c3ccccc3C(=O)OCCCOc3no[n+]([O-])c3S(=O)(=O)c3ccccc3)C[C@H]2[C@H](OC(=O)c2ccccc2C(=O)OCCCOc2no[n+]([O-])c2S(=O)(=O)c2ccccc2)/C=C/C(=O)O1`: the pIC50 is 5.01 in the data set on L02, 5.40 in the data set on HepG2, 5.36 in the data set with HT-29 and 5.89 in the data set with PC-3. The selectivity ratio in data set [2] is 2.
As for `C[C@H]1CCC/C=C/[C@@H]2C[C@H](OC(=O)CCC(=O)OCCOc3no[n+]([O-])c3S(=O)(=O)c3ccccc3)C[C@H]2[C@H](OC(=O)CCC(=O)OCCOc2no[n+]([O-])c2S(=O)(=O)c2ccccc2)/C=C/C(=O)O1`, the pIC50 in the data set with L02 is 5.23; with HepG2 it was 6.29; in the data set with HT-29 it was 6.66; with PC-3, 7.25. Further, the values for the Drug metabolism in data set [1] and in data set [3] were 98.4 µM and 19.5 µM, respectively. Also, the selectivity ratio in data set [2] turned out to be 12.
Take `O=C(O)CCC(=O)OCCCOc1no[n+]([O-])c1S(=O)(=O)c1ccccc1`: the negative-log IC50 (pIC50) is 4.54 in the data set on L02, 5.19 in the data set with HepG2, below 5.00 in the data set on HT-29 and below 5.00 in the data set on PC-3. In addition, the selectivity ratio in data set [2] worked out at 5.
With `C[C@H]1CCC/C=C/[C@@H]2C[C@H](OC(=O)CCCC(=O)OCCCOc3no[n+]([O-])c3S(=O)(=O)c3ccccc3)C[C@H]2[C@H](OC(=O)CCCC(=O)OCCCOc2no[n+]([O-])c2S(=O)(=O)c2ccccc2)/C=C/C(=O)O1`, the pIC50 in the data set with L02 was 5.29; in the data set with HepG2, 6.42; with HT-29 it was 6.21; with PC-3, 7.08. For the same molecule, the Drug metabolism in data set [1] came out at 92.3 µM; in data set [3] it was 23.4 µM. Besides, the selectivity ratio in data set [2] came to 13.
For the molecule `C[C@H]1CCC/C=C/[C@@H]2C[C@H](OC(=O)CCCC(=O)OCCCOc3no[n+]([O-])c3S(=O)(=O)c3ccccc3)C[C@H]2[C@H](O)/C=C/C(=O)O1`, the negative logarithm of the IC50 (pIC50) in the data set with L02 is 5.17; in the data set with HepG2 it was 6.12; in the data set with HT-29, 5.80; with PC-3, 6.80. Besides, in data set [2], the selectivity ratio came to 9.
For `C[C@H]1CCC/C=C/[C@@H]2C[C@H](O)C[C@H]2[C@H](OC(=O)c2ccccc2C(=O)OCCCOc2no[n+]([O-])c2S(=O)(=O)c2ccccc2)/C=C/C(=O)O1`, in that order: 5.23, 6.21, 6.07, 6.82 and 10.
Consider `C[C@H]1CCC/C=C/[C@@H]2C[C@H](OC(=O)CCC(=O)O)C[C@H]2[C@H](O)/C=C/C(=O)O1`, for which the pIC50 in the data set with L02 is 5.02; in the data set with HepG2, 5.80; with HT-29, 5.20; in the data set on PC-3, 5.80. For the same molecule, in data set [2], the selectivity ratio came out at 6.
Consider `C[C@H]1CCC/C=C/[C@@H]2C[C@H](O)C[C@H]2[C@H](OC(=O)CCCC(=O)OCCOc2no[n+]([O-])c2S(=O)(=O)c2ccccc2)/C=C/C(=O)O1`, for which the negative logarithm of the IC50 (pIC50) with L02 was 5.29; with HepG2 it was 6.39; with HT-29, 6.55; with PC-3, 7.34. Also, the Drug metabolism in data set [1] came to 68.5 µM; in data set [3] it was 13.9 µM. Besides, the selectivity ratio in data set [2] amounted to 12.
As for `C[C@H]1CCC/C=C/[C@@H]2C[C@H](OC(=O)c3ccccc3C(=O)OCCOc3no[n+]([O-])c3S(=O)(=O)c3ccccc3)C[C@H]2[C@H](O)/C=C/C(=O)O1`, the pIC50 in the data set on L02 was 5.23; in the data set with HepG2, 6.27; in the data set with HT-29 it was 6.55; in the data set on PC-3 it was 7.19. For the same molecule, the selectivity ratio in data set [2] turned out to be 11.
For `C[C@H]1CCC/C=C/[C@@H]2C[C@H](O)C[C@H]2[C@H](OC(=O)CCC(=O)OCCCOc2no[n+]([O-])c2S(=O)(=O)c2ccccc2)/C=C/C(=O)O1`, in that order: 5.16, 6.14, 6.10, 6.60 and 9.
For `C[C@H]1CCC/C=C/[C@@H]2C[C@H](OC(=O)CCC(=O)OCCOc3no[n+]([O-])c3S(=O)(=O)c3ccccc3)C[C@H]2[C@H](O)/C=C/C(=O)O1`, in that order: 5.28, 6.04, 6.34, 6.85 and 6.
Regarding `C[C@H]1CCC/C=C/[C@@H]2C[C@H](OC(=O)CCCC(=O)OCCOc3no[n+]([O-])c3S(=O)(=O)c3ccccc3)C[C@H]2[C@H](O)/C=C/C(=O)O1`, the pIC50 is 5.29 in the data set with L02, 6.09 in the data set with HepG2, 6.74 in the data set with HT-29 and 7.23 with PC-3. Besides, the Drug metabolism in data set [1] was 65.2 µM; in data set [3], 14.6 µM. Further, in data set [2], the selectivity ratio is 6.

The values are drawn from ChEMBL document CHEMBL4138082 (Eur J Med Chem, 2017).
